Source: paper PMC11982377 (Communications Biology, 2025)
Entries after “also recorded” stand apart in the source; their conditions may differ.

Key:
[1] = tested on: WDR5; settings: MV4-11 cells ref 34; cited from earlier work
[2] = tested on: Sf9 cells; assay: PROTAC cellular permeability and distribution measured by LCMS; type: in vitro ADME, Spodoptera frugiperda; settings: 10 µM, 24 h
[3] = target: T1, sfWDS (Spodoptera frugiperda, UniProt A0A2H1VC02); assay: In vitro ubiquitination; type: biochemical; settings: listed as MS67
[4] = target: T1, sfWDS; assay: Sf9 cell degradation assay; type: cell-based; settings: Sf9 cells
Method in brief: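 Sf9 cells in ESF921 medium, split into 1e6-cell aliquots and treated 24 h with test compound or DMSO. For sfWDS, some treatments at 10 μM ± bortezomib 10 μM. Lysed in Tris-SDS, then acetone precipitation, urea reduction/alkylation, Trypsin/LysC digest and MCX cleanup. Stable-isotope peptide standards spiked in; targeted MS. Signal normalised to isotope and total peptide, as % of DMSO. n = 4. Dose-response by 4-parameter fit.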

Q: For `Cc1ncsc1-c1ccc([C@H](C)NC(=O)[C@@H]2C[C@@H](O)CN2C(=O)[C@@H](NC(=O)CNC(=O)c2ccc(F)c(-c3ccc(N4C[C@@H](C)N(C)[C@@H](C)C4)c(NC(=O)c4c[nH]c(=O)cc4C(F)(F)F)c3)c2)C(C)(C)C)cc1` [Compound 12], which “Dmax, degradation of WDR5” value [1] is on record?
A: The value was 94%.

Q: And the “PROTAC in cells (of total PROTAC recovery, cells vs media)” value [2]?
A: Its value is “only detected at very low intracellular levels”.

Q: What about the “IVQ Y/N (ubiquitination of sfWDS)” value [3] of the same compound?
A: The value was “polyubiquitination of sfWDS was observed in a dose-dependent manner”.

Q: And the “degradation of sfWDS in cell” value [4]?
A: The value was “did not demonstrate in cell degradation”.

Q: What about the “degradation of sfWDS in cell” value ([4]; listed as MS67) of the same compound?
A: Its value is “failed to prompt degradation of sfWDS; also recorded: did not show degradation in cells”.
